Assay results from the EternaBench riboswitch data.

Key:
MS2 coat protein [1] = assay: apparent Kd, MS2 coat protein; higher = weaker binding; RNA-MaP array; tryptophan 2.4 mM where present
Summary of the method: (§1)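 The apparent Kd is reported as the median of filtered per-cluster binding-curve fits. To get these curves, designs transcribed by stalled E. coli RNA polymerase on Illumina sequencing-chip clusters were titrated with SNAP-549-labelled MS2 coat protein from 0.7 or 1.5 nM, doubling to 3 µM. Titrations were run without and then with constant ligand in 100 mM Tris-HCl pH 7.5, 80 mM KCl, 4 mM MgCl2, BSA, DTT, yeast tRNA and Tween-20, and green signal was normalised to red-channel RNA signal and control-cluster median Fmax.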

MS2 coat protein [2] = assay: apparent Kd, MS2 coat protein; higher = weaker binding; RNA-MaP array; theophylline 2 mM where present; settings: designed as: ON switch for theophylline
Summary of the method: as §1

[3] = designed as: ON switch for tryptophan, no ligand
[4] = ligand present: tryptophan, designed as: ON switch for tryptophan
[5] = designed as: OFF switch for tryptophan, no ligand
[6] = ligand present: tryptophan, designed as: OFF switch for tryptophan

Sequence | apparent Kd (MS2 coat protein [1]; [3]) [nM] | apparent Kd (MS2 coat protein [1]; [4]) [nM] | apparent Kd (MS2 coat protein [1]; [5]) [nM] | apparent Kd (MS2 coat protein [1]; [6]) [nM] | other results
AGAGUCUAGUCGGCCGCCACUCAUGUCCAAUGGACAUGAGGAUCACCCAUGUACCGAAGGUACAUGAGGACCGGGACUGGACUCA | 153 | 11.7 | – | – | –
UCGUUGAAGUCGGCCGCCACUGAACUCAUGUUCAACAUGAGGAUCACCCAUGUACCUUAUUUUAACAGGACCGGGACUUUGACGA | – | – | 167 | 156 | –
AACAUGAGGAUCACCCAUGUGUCCUCGAAACGAGGACCGGUACGGCCGCCACUCGGCGUAUGUUGACGAAAAGUCAGCAUACGCA | – | – | 192 | 737 | –
UAAUGCAGGUCGGCCGCCACUACACACAUGAGGAUCACCCAUGUAGUUACUGGGUGAAGUGGCAGUAGGACCGGGACCUGCAUAC | 372 | 470 | – | – | –
AGCACUGUGACGGCCGCCACUAUAUUAGGGUGGUCAGGUUCAUAAAUACAUGAGGAUCACCCAUGUAGGACCGGGUCUCAGUGCA | – | – | 9.48 | 9.88 | –
CUAUAAGUACCGGUCCUCAGAUCCUCAUGACGAGGACCGGUACGGCCGCCACUCGAAACAUGAGGAUCACCCAUGUAAUAAUAUU | – | – | 20.2 | 19.3 | –
CCUAUGCAGUCGGCCGCCACUGAAAACAGCCUCAAAAUAAAUAUAACAUGAGGAUCACCCAUGUACAGGACCGGGACUGUAUAGG | – | – | 147 | 79.6 | –
AGCCACUCGAGUGAUCCUCACGAGUGGCUACGAGGACCGGUACGGCCGCCACUCGAAUUAACAUGAGGAUCACCCAUGUAAUCUC | 102 | 45.9 | – | – | –
AGCCACUCGAACAUGGGUGACGAGUGGCAACGAGGACCGGUACGGCCGCCACUCGAAUAAACAUGAGGAUCACCCAUGUACAAAU | 292 | 214 | – | – | –
CACGAAAGAUCGGCCGCCACUAUUUGAUGUGUUCUUUCACAUGAGGAUCACCCAUGUUCUUAUUUUAGGACCGGGAUUGAGCGUG | – | – | 94.8 | 69.3 | –
CGCACAUGAGGAUCACCCAUGUGAGGGCGUCGAGGACCGGUACGGCCGCCACUCGCAGGACAUGAGGAUCACCCAUGUGCCGCCG | 116 | 57.2 | – | – | –
GGCUAUACUACGGCCGCCACUGAACAUGAGGAUCACCCAUGUAAUGUUCAGAUUUUUUUUUUUUACAGGACCGGGUAGAAUUGCC | 195 | 104 | – | – | –
GGCAAAAGGUCGGCCGCCACUGUAGGAUGUGUUCUUUCACAUGAGGAUCACCCAUGUUGUUAUUAUAGGACCGGGAUUUUAGGAC | – | – | 21.8 | 21.1 | –
UAAACUACACAUGAGGAUCACCCAUGUGGCCGAGGACCGGUACGGCCGCCACUCGUGUGUUAAUAAUAGAACUGCAAGGUUCUGU | 183 | 75.2 | – | – | –
UUAAUUAUUGAAUCGUAUUGGUAUUAAGAACGAGGACCGGUACGGCCGCCACUCGUGAUAUACAUGAGGAUCACCCAUGUUAGCA | 14.8 | 14 | – | – | –
GCAUCCUAGUCGGCCGCCACUGGUAUGAACACCUUCACCCGUGUGCACAUGAGGAUCACCCAUGUUAGGACCGGGACUAGGAUGC | 9.03 | 9.3 | – | – | –
CGAAUAUAGACGGCCGCCACUCUACAAACAUGAGGAUCACCCAUGUUCACAUAGUGGAAACACAUGAGGACCGGGUCAUAGGCUU | 22.6 | 17.1 | – | – | –
UAACAUGAGGAUCACCCAUGUUUAGAAGAACGAGGACCGGUACGGCCGCCACUCGAAAAGUGGAAGAAAAGAGGGAUAGAAUGAU | 12.2 | 12.6 | – | – | –

Sequence | apparent Kd (MS2 coat protein [1]; [3]) [nM] | apparent Kd (MS2 coat protein [1]; [4]) [nM] | apparent Kd (MS2 coat protein [1]; [5]) [nM] | apparent Kd (MS2 coat protein [1]; [6]) [nM] | other results
GGGUGGUAGGCGGCCGCCACUGAUUUUCAUUCCUGGAUGACAUGAGGAUCACCCAUGUUUACGGGCAGGACCGGGCCUGCUGUGG | 57.3 | 46.5 | – | – | –
AGAGUCUAGUCGGCCGCCACUCAUGUCCAAUGGACAUGAGGAUCACCCAUGUACCAAAGGUACAUGAGGACCGGGACUGGACUCA | 47.7 | 7.57 | – | – | –
AGCACUGUGACGGCCGCCACUACAUAACAUGGGUGGUCAGGUUCAUUACAUGAGGAUCACCCAUGUAGGACCGGGUCUCAGUGCA | – | – | 10.1 | 8.35 | –
CGCGCGACAUGAGGAUCACCCAUGUUCCCUCGAGGACCGGUACGGCCGCCACUCGAGGACAUGAGCAUCAGCCAUGUACCGGUCA | 51.6 | 131 | – | – | –
CCUCAAUAGACGGCCGCCACUGAAACAUGAGGAUACAUGAGGAUCACCCAUGUGGGUGUGUUACGCAGGACCGGGUCAAGACCCG | 207 | 336 | – | – | –
GCUGCAGCUACGGCCGCCACUGUUACGUGAGACAUGAGGAUCACCCAUGUUGAUGUUUUACGGUAUAGGACCGGGUAGUUGUAGU | – | – | 9.7 | 13.4 | –
UAAUAAGUACCGGUCCUCAGAUCCUCAUGACGAGGACCGGUACGGCCGCCACUCGAAACAUGAGGAUCACCCAUGUAAUAAUAAC | – | – | 27.4 | 19.4 | –
AGAGUCUAGUCGGCCGCCACUCAUGUCCAAAGGACAUGAGGAUCACCCAUGUACCAAUGGUACAUGAGGACCGGGACUGGACUCA | 27.7 | 8.33 | – | – | –
AGAAUAUAGUCGGCCGCCACUCUACAUACAUGAGGAUCACCCAUGUUUACAUAGUGAAUAUACAUGAGGACCGGGACAUAGGCAU | 21.8 | 13.4 | – | – | –
AAUACCGGAUCGGCCGCCACUGGUUGGCCCUGUGUACAUGAGGAUCACCCAUGUCCAUCCCAGACCAGGACCGGGAUCUUUGUGU | 15.8 | 10.4 | – | – | –
GGUGGACUUUCGGCCGCCACUGAGAGAGUCGUGUGAACAUGAGGAUCACCCAUGUAAUAUAUAUACAGGACCGGGAGGGUUGUCC | – | – | 15.9 | 15.9 | –
GAUAUACGUGCGGCCGCCACUGAGUGGCGGGCGUGUCGAGUUACAUGAGGAUCACCCAUGUCACUCAGGACCGGGCACGGAAUUU | – | – | 9.98 | 11.4 | –
CACGAAAGAUCGGCCGCCACUCAUGUUUCUUACAUGAGGAUCACCCAUGUAUUUUCUUUCUUUUAGAGGACCGGGAUUGAGCGUG | 155 | 29.8 | – | – | –
GUUAUUAGAAAACUAAUAACAGUGGGUGAACGAGGACCGGUACGGCCGCCACUCGGACAUGAGGAUCACCCAUGUCCAUGUGAAA | – | – | 15.4 | 32.7 | –
CCUAUGCAGUCGGCCGCCACUGAACAUGAGGAUCACCCAUGUAAUUAAAAUUAAGGUCCUAAAAUCAGGACCGGGACUGUAUAGG | – | – | 38.5 | 237 | –
ACCUGCGUUUGUUUCUUUCUGACGCAGGUUCGAGGACCGGUACGGCCGCCACUCGGACAUGAGGAUCACCCAUGUUUGACAUGGG | – | – | 57.3 | 17.3 | –
AGUGUAUCCAUCGAUACCAGCCACAACGUAACAUACACAUGAGGAUCACCCAUGUUGUGUGGCCCUUGGCAGCGGUGCCUGUGUA | – | – | – | – | apparent Kd (MS2 coat protein [2]; no ligand): 14.3 nM; apparent Kd (MS2 coat protein [2]; ligand present: theophylline): 12.2 nM
GGGCCUGUAGGCAGGCCCACAGCGGGUGAUACCAGCAAUAAAACUUGCCCUUGGCAGCACACAGCUACAUGAGGAUCACCCAUGU | – | – | – | – | apparent Kd (MS2 coat protein [2]; no ligand): 41.2 nM; apparent Kd (MS2 coat protein [2]; ligand present: theophylline): 70.5 nM
